Rows were chosen to be rich in hits. Some 3.5% of all compounds tested hit in one or more screens of this group.
Env fusion inh: inhibitors of HIV Env-mediated cell fusion | 360,000 compounds, 1.1% hits | inhibition, % at 12.3 µM | AID 651610 | HeLa-JRFL Env/CEM21 cell fusion, luciferase;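 active means mean replicate inhibition score of at least 50 and every replicate individually at or above 50; inconclusive means only one of the two criteria met; inactive means mean below 50 and not all replicates reaching 50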;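 further: 0% = plate neutral controls and 100% = maraviroc near 300 nM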
FN deposition inh: fibronectin deposition inhibition; 350,000 compounds, 0.086% hits; inhibition, % at 12.6 µM; AH1F fibroblasts, Alexa488-fibronectin deposition fluorescence, overnight;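 active means mean inhibition across replicates of 30% or more, regardless of how many single replicates reach that level; inconclusive means mean under 30% yet at least half of replicates reach 30%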;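 further: positive control wells lacked labelled fibronectin entirely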
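material = AH1F fibroblast monolayer depositing Alexa488-labelled fibronectin into matrix | amount = 10000 AH1F cells/well | buffer or medium = DMEM plus 2% serum, read in PBS | incubation = 1 h cell adhesion before compound, then overnight fibronectin incubation | detection = fluorescence at 485 nm excitation, 525 nm emission | evaluation = percent inhibition as loss of matrix-bound fibronectin fluorescence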
Ecoli rRNA inh: inhibitors of bacterial rRNA selective over humanized ribosomes; E. coli WT GFP vs humanized-ribosome RFP mutants, fluorescence, 24 h; hits give low values; DMSO median 0, no signal -100; GFP signal change (wild-type ribosome), % (no concentration beside the values); 350,000 compounds, 1.6% hits;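 active means significant combined selectivity score with lowered wild-type GFP, culture density cut under 30%, mutant RFP and density less affected; inactive means any of these conditions unmet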
DENV2 CPE rescue: protects cells from dengue virus 2 cytopathic effect. DENV2-infected cells, cytopathic effect rescue, plate reader. CPE inhibition, % at 9.99 µM. 350,000 compounds, 1.7% hits. AID 651640; in the data active means CPE inhibition above about 20%, passing the limit was not always enough; inconclusive means no clear call, values can overlap the other calls; tested in BHK-21 cells;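 further: 0% = median of neutral control wells and 100% = median of positive control wells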
PglD DTNB: PglD (C. jejuni) enzyme inhibition | purified PglD enzyme, DTNB colorimetric CoA detection | inhibition, % at 12.5 µM | 360,000 compounds, 0.098% hits; in the data active means inhibition above about 16%, passing the limit was not always enough; inconclusive means no clear call, values can overlap the other calls
PGC1a acetyl inh: lowers PGC1a acetylation signal in U2OS cells. AlphaScreen anti-acetyl-lysine; with virally co-expressed GCN5 acetyltransferase. inhibition, % at 15.6 µM. 350,000 compounds, 0.17% hits. AID 651687;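 active means every replicate shows inhibition of at least 40%; inconclusive means mean inhibition at least 40% but some replicate below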;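 further: 0% = neutral control wells and 100% = positive control wells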
Numbers without * were called inactive; ? = inconclusive; . = no result shown; [ ] = dose if it differs, or a comment.

SMILES	Env fusion inh	FN deposition inh	Ecoli rRNA inh	DENV2 CPE rescue	PglD DTNB	PGC1a acetyl inh
CCc1ccc(OCc2ccc(C(=O)OC)o2)cc1	-91	12	-2	11	5	6
CCCN1C[C@@H](C)[C@H](OC)CN(C)C(=O)c2ccc(NS(=O)(=O)c3ccccc3)cc2OC[C@@H]1C	-11[16.7 µM]	-6	2	37*	3	6
Cc1c(Cl)cccc1NS(=O)(=O)c1ccc2c(c1)C1C=CCC1C(c1ccc(C(=O)O)cc1)N2 (centres undefined)	.	.	.	.	.	107*
CCOC(=O)C1C(=O)OC(C)(C)C1C(CC)C(=O)c1c(C)cc(C)cc1C (centres undefined)	76*	-1	-18	-1	-1	-19
O=C(OCC(=O)N1CCN(c2ccccc2)CC1)c1cccc([N+](=O)[O-])c1	71*	-3	-3	1	7	.
CCOC(=O)CC1(CC)Oc2ccccc2N1S(=O)(=O)c1ccc(C)cc1 (centres undefined)	64*	-4	-7	0	.	.
Cc1noc(C)c1S(=O)(=O)Nc1ccc2c(c1)C(=O)N([C@H](C)CO)C[C@H](C)[C@H](CN(C)C(=O)Nc1ccccc1)OCCCC[C@H](C)O2	-28[16.7 µM]	-7	-1	33*	8	-10
Cc1nn(-c2ccccc2)nc1C(=O)NNC(=O)c1cccc2ccccc12	-13	-5	-21*	-7	-2	.
COc1cc(OC)c(OC)cc1/C=C/c1cc(C(=O)O)c2ccccc2n1	-7	1	-30*	3	.	.
CCOc1ccc(C(=O)Nc2cccc3cccnc23)cc1	-14	-3	8	1	0	.
CC(=O)[C@@]1(O)Cc2c(O)c3c(c(O)c2[C@H](O[C@H]2C[C@H](N)[C@H](O)[C@H](C)O2)C1)C(=O)c1ccccc1C3=O	95*	-67	73	-13	0	.
COc1ccccc1CN1CCNC(=O)C1CC(=O)NCC1CCOCC1 (centres undefined)	3	3	18	-4	2	-3
CCOc1ccc(N2CC(C(=O)Nc3cccc(S(=O)(=O)N4CCCCC4)c3)CC2=O)cc1 (centres undefined)	-4	-7	-19	4	.	.
C[C@H](CO)N1C[C@H](C)[C@@H](CN(C)S(=O)(=O)c2ccc(F)cc2)OCCCC[C@H](C)Oc2ccc(NS(C)(=O)=O)cc2C1=O	-13[16.7 µM]	.	2	27*	3	-6
Cc1nc2ccc(NS(=O)(=O)c3ccc(C)c(C)c3)cc2s1	71*	-8	.	.	4	-8
C[C@@H]1CCCCO[C@@H](CN(C)Cc2ccccc2)[C@H](C)CN([C@H](C)CO)C(=O)c2cc(NC(=O)c3ccccc3)ccc2O1	26[16.7 µM]	-10	2	24*	-1	2
O=C(O)C[C@H]1CC[C@@H](NC(=O)Nc2ccccc2)[C@H](CO)O1	-11[16.7 µM]	1	1	14	0	-4
C/C=C/c1ccc2c(c1)O[C@@H](CN(C)C(=O)Nc1ccccc1)[C@H](C)CN([C@H](C)CO)S2(=O)=O	-2[16.7 µM]	4	-3	28*	-1	-1
O=C(CCN1C(=O)C2CC=CCC2C1=O)Nc1cccc(S(=O)(=O)N2CCCCC2)c1 (centres undefined)	.	3	5	-5	0	3
COc1ccc(C(C)(C)C)cc1S(=O)(=O)N1CCC(C(N)=O)CC1	31	3	.	.	.	.
CO[C@@H]1CN(C)C(=O)c2ccc(NS(=O)(=O)c3cccc(F)c3)cc2OC[C@H](C)N(Cc2cc(F)ccc2F)C[C@@H]1C	.	-6	-5	28*	-1	-12
COc1ccccc1OCCNS(=O)(=O)c1ccc2oc3ccccc3c2c1	58*	.	.	.	.	.
CC(C)NC(=O)N(C)C[C@@H]1Oc2ncc(C#CCC3CCCC3)cc2C(=O)N([C@H](C)CO)C[C@H]1C	5[16.7 µM]	-17	-4	-1	8	-21
COc1cccc(S(=O)(=O)Nc2ccc3c(c2)[C@@H]2C[C@H](CC(=O)NCCc4ccccc4)O[C@@H](CO)[C@@H]2O3)c1	0[16.7 µM]	.	-11	6	3	6
CCOc1ccc(/C=N/n2nnnc2N)cc1OCC	12	9	-7	27*	-4	-4
SMILES	Env fusion inh	FN deposition inh	Ecoli rRNA inh	DENV2 CPE rescue	PglD DTNB	PGC1a acetyl inh
CC(C)NC(=O)N(C)C[C@@H]1Oc2ncc(-c3cncnc3)cc2C(=O)N([C@@H](C)CO)C[C@@H]1C	-7[16.7 µM]	-8	6	0	0	5
O=C(N[C@H](C(=O)N1CCC[C@H]1C(=O)NC1CCCC1)C1CCCCC1)c1ccc(Cl)cc1Cl	-28	2	-28*	-8	.	.
O=C(CSCc1ccccc1)N/N=C/c1ccccc1OCc1ccccc1	.	.	-27*	-1	3	-20
CCOC(=O)c1cn(C[C@H](Cc2ccccc2)NC(=O)N[C@H](CO)CCc2oc(C(C)=O)c(C(=O)OC)c2C(=O)OC)nn1	-3[16.7 µM]	.	.	6	2	1
C=CCNC(=O)[C@H]1[C@@H]2C(=O)O[C@@H](c3ccccc3)[C@@H](c3ccccc3)N2[C@@H](c2ccc(O)cc2)[C@]12C(=O)Nc1ccc(C#CC3=CCCCC3)cc12	13[16.7 µM]	.	.	-3	5	11
O=C(C[C@H]1C=C[C@@H](NC(=O)c2ccncc2)[C@@H](CO)O1)Nc1ccc(-c2ccccc2)cc1	.	.	-6	-9	.	-2
CCNC(=O)[C@H]1[C@H](CO)[C@H]2Cn3c(ccc(-c4ccc(OC)cc4)c3=O)[C@@H]1N2CC	.	.	-1	79*	5	.
CO[C@@H]1CN(C)C(=O)c2ccc(NS(=O)(=O)c3ccc(Oc4ccccc4)cc3)cc2OC[C@H](C)NC[C@H]1C	29[16.7 µM]	-4	1	-5	0	-12
CCC(O)(CC)C(=O)N/N=C/c1cc(Br)cc(Br)c1O	21	-14	-21*	11	11	-2
Cc1ccc(CSc2ncnc3onc(C)c23)cc1	-13	-18	7	-3	.	.
C[C@@H]1CN([C@@H](C)CO)C(=O)c2cc(NC(=O)Cc3ccccc3)ccc2O[C@@H](C)CCCCO[C@@H]1CN(C)CC1CCCCC1	-55[16.7 µM]	.	2	26*	1	-5
Cc1ccc(S(=O)(=O)Nc2ccc3c(c2)CC(=O)N([C@H](C)CO)C[C@@H](C)[C@@H](CN(C)CC2CC2)O3)cc1	.	.	2	-3	5	-4
CC(C)CC#Cc1cnc2c(c1)C(=O)N([C@H](C)CO)C[C@@H](C)[C@@H](CN(C)C(=O)c1ccc(F)cc1)O2	26[16.7 µM]	-11	-1	21*	4	30
C[C@H]1CN([C@@H](C)CO)C(=O)c2cc(NS(=O)(=O)c3cn(C)cn3)ccc2O[C@@H]1CN(C)Cc1ccc(C(=O)Nc2ccccc2N)cc1	.	.	8	-1	-2	-8
Cc1nn(Cc2ccc(Cl)c(Cl)c2)c(C)c1NC(=O)c1cc(-c2ccc3c(c2)OCO3)on1	73*	6	.	.	1	-28
COc1ccc(NC(=O)N(C)C[C@H]2OCCCC[C@H](C)Oc3ccc(NC(=O)Nc4ccc5c(c4)OCO5)cc3C(=O)N([C@H](C)CO)C[C@@H]2C)cc1	-6[16.7 µM]	.	0	4	1	9
COCC(=O)N1CCCCN2[C@H](CO)[C@@H](c3ccc(C#Cc4ccc(OC)cc4)cc3)[C@@H]2C1	.	.	-1	0	3	3
C[C@H](NC(=O)C[C@H]1C[C@@H]2c3cc(NC(=O)Nc4ccc(C(F)(F)F)cc4)ccc3O[C@@H]2[C@H](CO)O1)c1ccccc1	5[16.7 µM]	.	-13	3	4	1

Bioassay records from PubChem.
